The source made the active and inactive calls. The calls are words filed in the database; no cut-off is given here.
Key:
[1] = molecular target: T1, Sodium-dependent serotonin transporter (Rattus norvegicus, UniProt P31652); assay: In vitro binding affinity in LLC-PK1 cells by SERT binding assay by using [125I]IDAM as a radioligand; format: cell-based
In short: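 LLC-PK1 membrane homogenates overexpressing SERT. Incubated with 0.4 nM [125I]IDAM and 8–10 competitor concentrations (10^-10 to 10^-5 M) in 50 mM Tris-HCl pH 7.4, 120 mM NaCl, 0.1% BSA for 1 h at room temperature. Nonspecific binding defined with 1 μM IDAM. Filter-bound activity gamma-counted, nonlinear regression. Mean ± SEM, three determinations in duplicate.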

[2] = molecular target: Sodium-dependent dopamine transporter (Rattus norvegicus, UniProt P23977); assay: In vitro binding affinity in LLC-PK1 cells by Dopamine transporter binding assay by using [125I]IPT as a radioligand; format: cell-based
Chain of Sodium-dependent dopamine transporter (P23977 whole entry): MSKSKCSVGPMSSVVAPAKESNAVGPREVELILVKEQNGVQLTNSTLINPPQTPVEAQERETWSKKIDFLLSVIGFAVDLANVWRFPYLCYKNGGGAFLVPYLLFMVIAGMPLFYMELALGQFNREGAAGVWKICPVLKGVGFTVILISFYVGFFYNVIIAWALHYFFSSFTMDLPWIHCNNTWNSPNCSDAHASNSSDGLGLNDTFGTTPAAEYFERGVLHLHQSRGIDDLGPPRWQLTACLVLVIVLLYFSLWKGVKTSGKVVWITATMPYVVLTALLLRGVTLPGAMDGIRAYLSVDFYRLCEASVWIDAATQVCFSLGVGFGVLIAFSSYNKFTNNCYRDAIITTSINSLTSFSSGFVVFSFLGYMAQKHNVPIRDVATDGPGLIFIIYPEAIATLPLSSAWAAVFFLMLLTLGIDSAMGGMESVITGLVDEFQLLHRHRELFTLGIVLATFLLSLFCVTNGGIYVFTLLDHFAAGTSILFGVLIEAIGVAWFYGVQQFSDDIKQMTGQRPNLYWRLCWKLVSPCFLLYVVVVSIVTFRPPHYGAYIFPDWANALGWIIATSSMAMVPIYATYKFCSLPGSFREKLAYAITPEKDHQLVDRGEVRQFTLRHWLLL
In short: (§1)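 LLC-PK1 cell membrane homogenates overexpressing DAT or NET. Incubated with 0.4 nM [125I]IPT and 8–10 competitor concentrations (10^-10 to 10^-5 M) in 50 mM Tris-HCl pH 7.4, 120 mM NaCl, 0.1% BSA for 1 h at room temperature. Nonspecific binding defined with 10 μM CFT. Filtered, gamma-counted, nonlinear regression. Mean ± SEM of three determinations in duplicate.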

[3] = molecular target: T2, Sodium-dependent noradrenaline transporter (Homo sapiens, UniProt P23975); assay: In vitro binding affinity in LLC-PK1 cells by Norepinephrine transporter binding assay by using [125I]-IPT as a radioligand; format: cell-based; in short: as §1
T2 sequence (P23975 whole entry, looked up): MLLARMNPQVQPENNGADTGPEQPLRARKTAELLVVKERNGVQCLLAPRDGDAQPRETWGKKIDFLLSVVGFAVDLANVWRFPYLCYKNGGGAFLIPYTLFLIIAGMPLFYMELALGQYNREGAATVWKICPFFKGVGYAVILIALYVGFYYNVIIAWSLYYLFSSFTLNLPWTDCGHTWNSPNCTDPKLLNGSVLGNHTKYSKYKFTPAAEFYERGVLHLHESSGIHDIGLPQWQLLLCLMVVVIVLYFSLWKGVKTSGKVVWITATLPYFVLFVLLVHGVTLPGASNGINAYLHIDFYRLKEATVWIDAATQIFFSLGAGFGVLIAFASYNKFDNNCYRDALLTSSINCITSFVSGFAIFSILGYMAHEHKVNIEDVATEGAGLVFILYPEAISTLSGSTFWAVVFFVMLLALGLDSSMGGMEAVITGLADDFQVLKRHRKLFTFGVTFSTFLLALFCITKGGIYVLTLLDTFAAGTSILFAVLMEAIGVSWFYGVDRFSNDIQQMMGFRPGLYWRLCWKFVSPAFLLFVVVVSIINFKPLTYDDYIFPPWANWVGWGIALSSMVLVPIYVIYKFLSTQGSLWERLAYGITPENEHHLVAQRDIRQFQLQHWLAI

[4] = molecular target: T2, Sodium-dependent noradrenaline transporter; assay: Selectivity for norepinephrine transporter
[5] = molecular target: Sodium-dependent dopamine transporter (Rattus norvegicus) (UniProt P23977); assay: Selectivity for Dopamine transporter; No inhibition
Chain of Sodium-dependent dopamine transporter (Rattus norvegicus) (P23977 whole entry): as the sequence (P23977 whole entry) above

[6] = molecular target: T1, Sodium-dependent serotonin transporter; assay: Inhibition of 5-HT reuptake (SERT) in rat brain synaptosomes.; format: subcellular

T1 sequence (P31652 whole entry): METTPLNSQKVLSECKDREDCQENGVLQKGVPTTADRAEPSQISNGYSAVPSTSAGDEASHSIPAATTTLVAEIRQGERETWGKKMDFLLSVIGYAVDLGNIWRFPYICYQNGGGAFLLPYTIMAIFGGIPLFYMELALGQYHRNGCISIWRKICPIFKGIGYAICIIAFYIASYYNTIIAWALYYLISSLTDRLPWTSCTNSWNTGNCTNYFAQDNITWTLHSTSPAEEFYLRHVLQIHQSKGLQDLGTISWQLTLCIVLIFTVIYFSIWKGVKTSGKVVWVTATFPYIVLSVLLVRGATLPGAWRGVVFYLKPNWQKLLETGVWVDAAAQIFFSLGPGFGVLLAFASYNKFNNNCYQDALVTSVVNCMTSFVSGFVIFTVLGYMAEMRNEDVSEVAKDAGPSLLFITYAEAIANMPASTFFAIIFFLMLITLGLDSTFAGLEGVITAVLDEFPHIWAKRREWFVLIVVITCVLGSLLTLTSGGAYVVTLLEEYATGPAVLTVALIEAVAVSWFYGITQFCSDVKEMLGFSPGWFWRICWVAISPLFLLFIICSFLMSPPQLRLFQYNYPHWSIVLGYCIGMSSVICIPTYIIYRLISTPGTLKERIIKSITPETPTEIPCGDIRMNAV

| Ki [1] | Ki [2] | Ki [3] | Compound | further results |
| --- | --- | --- | --- | --- |
| 1.1 nM |  |  | CN(C)Cc1ccccc1Sc1ccc(CF)cc1N |  |
| 1.1 nM |  |  | Cc1ccc(Sc2ccccc2CN(C)C)c(N)c1 |  |

Second part, the compound before the results:

| Compound | Ki [1] | Ki [2] | Ki [3] | further results |
| --- | --- | --- | --- | --- |
| CN(C)Cc1ccccc1Sc1cc(F)c(Cl)cc1[N+](=O)[O-] | 4.16 nM | 31900 nM | 2810 nM |  |
| COc1ccc(Sc2ccccc2CN(C)C)c(N)c1 | 1.1 nM |  |  |  |
| CN(C)Cc1ccccc1Sc1ccc(Cl)cc1CO |  |  |  | Ki [4]: 55 nM; NI [5]: inactive; Ki [6]: 2.1 nM |
| CN(C)C(=O)c1ccccc1Sc1cc(N)c(Cl)cc1[N+](=O)[O-] | 2.39 nM | 3050 nM | 15000 nM |  |
| CN(C)Cc1ccccc1Sc1ccc(I)cc1N |  | 699 nM | 699 nM |  |
